Data as given in ChEMBL document CHEMBL1142699 (J Med Chem, 2005).
Active and inactive are the calls of the source. The rule behind the calls is not given here. Numbered stars: 1 amine (or outer) side, 2 acyl side, 3 side chain; on linkers, the order of the positions; unused ones are H or OH. Square brackets hold non-standard residues; d marks the D form. Peptide text beside a SMILES is read from it. X1 = N[C@@H](Cc1ccccc1)CN(CC(=O)[*:2])[*:1]; Phe(4-F) = N[C@@H](Cc1ccc(F)cc1)C(=O)O

Legend:
Nociceptin receptor [1] = biological target: Nociceptin receptor (Mus musculus, UniProt P35377); assay: Inhibition of electrically evoked contraction of mouse vas deferens; assay type: functional
How it was run: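 Vas deferens from male Swiss mice (25-30 g), in Mg2+-free Krebs at 33 °C under 0.3 g resting tension. Field-stimulated with 1 ms supramaximal pulses at 0.05 Hz; twitches recorded isotonically. After ~1 h equilibration, cumulative concentration-response curves in 0.5 log steps. […] 5-8 experiments.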

Nociceptin receptor [2] = biological target: Nociceptin receptor (Cavia porcellus, UniProt P47748); assay: Inhibition of electrically evoked contraction of guinea pig ileum; assay type: functional, tissue-based
How it was run: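 Guinea pig ileum from albino animals (250-300 g), in Krebs at 37 °C under 0.3 g resting tension. Field-stimulated with 1 ms supramaximal pulses at 0.05 Hz; twitches recorded isotonically. After ~1 h equilibration, cumulative concentration-response curves in 0.5 log steps. […] 5-8 experiments.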

Nociceptin receptor [3] = biological target: T1, Nociceptin receptor (Homo sapiens, UniProt P41146); assay: Agonist potency against GTPgammaS binding in CHO cell membranes expressing the human NOP receptor (CHOhNOP)
Nociceptin receptor [4] = biological target: T1, Nociceptin receptor; assay: Receptor binding affinity for recombinant human N/OFQ peptide receptor (NOP) expressed in chinese hamster ovary cells; assay type: cell-based, CHO
Nociceptin receptor [5] = biological target: T1, Nociceptin receptor; assay: Inhibition of forskolin stimulated cAMP levels in CHO cells expressing the human NOP receptor (CHOhNOP)
Nociceptin receptor [6] = biological target: T1, Nociceptin receptor; assay: Agonist potency against GTPgammaS binding in CHO cell membranes expressing human NOP receptor (CHOhNOP)
How it was run: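 Membranes from CHO cells stably expressing human NOP, homogenized in 50 mM Tris-HCl/0.2 mM EGTA. 20 µg homogenate, 1 h at 30 °C. Buffer: Tris-HCl, 1 mM MgCl2, 100 mM NaCl, 0.2 mM EGTA, BSA, bacitracin, 10 µM peptidase inhibitors, 100 µM GDP, 150 pM GTPγ[35S]. Nonspecific binding defined with 10 µM GTPγS.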

[7] = biological target: Nociceptin receptor (Mus musculus) (UniProt P35377); assay: Inhibition of electrically evoked contraction of mouse vas deferens; Effect evident only in some tissues; assay type: functional; details: filed as agonist
[8] = biological target: Nociceptin receptor (Cavia porcellus) (UniProt P47748); assay: Antagonistic potency against N/OFQ in electrically evoked contractions of guinea pig ileum at 1 uM; assay type: functional, tissue-based
[9] = biological target: Nociceptin receptor (Mus musculus) (UniProt P35377); assay: Maximal inhibition of electrically evoked contraction of mouse vas deferens; Effect evident only in some tissues; assay type: functional; details: filed as agonist
[10] = biological target: Nociceptin receptor (Cavia porcellus) (UniProt P47748); assay: Maximal inhibition of electrically evoked contraction of guinea pig ileum; Effect evident only in some tissues; assay type: functional, tissue-based; details: filed as agonist
[11] = biological target: Nociceptin receptor (Cavia porcellus) (UniProt P47748); assay: Inhibition of electrically evoked contraction of guinea pig ileum; Effect evident only in some tissues; assay type: functional, tissue-based; details: filed as agonist
[12] = biological target: Nociceptin receptor (Mus musculus) (UniProt P35377); assay: Antagonistic potency against N/OFQ in electrically evoked contraction of mouse vas deferens at 1 uM; assay type: functional, tissue-based
How it was run: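 Male Swiss mice (25-30 g). Vas deferens in 5 mL baths of Mg2+-free Krebs at 33 °C, 0.3 g tension, field-stimulated with supramaximal 1 ms pulses at 0.05 Hz, isotonic recording.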

Nociceptin receptor [13] = biological target: T1, Nociceptin receptor; assay: Agonist potency against GTPgammaS binding in CHO cell membranes expressing the human NOP receptor (CHOhNOP) at 0.1 uM
How it was run: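 CHOhNOP membranes (20 µg) incubated 1 h at 30 °C with gentle shaking in 50 mM Tris-HCl, 1 mM MgCl2, 100 mM NaCl, 0.2 mM EGTA, 1 mg/mL BSA, 150 µM bacitracin, 10 µM peptidase inhibitors, 100 µM GDP, 150 pM GTPγ[35S]. Nonspecific binding with 10 µM GTPγS; vacuum filtration. Data as stimulation factors (ligand/basal specific DPM); pEC50 derived.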

Nociceptin receptor [14] = biological target: T1, Nociceptin receptor; assay: Antagonistic potency against N/OFQ induced GTPgammaS binding to human NOP receptor expressed in CHO cell membranes at 0.1 uM; assay type: functional
[15] = biological target: Nociceptin receptor (Mus musculus) (UniProt P35377); assay: Maximal inhibition of electrically evoked contraction of mouse vas deferens at 10 uM; assay type: functional, tissue-based
[16] = biological target: Nociceptin receptor (Cavia porcellus) (UniProt P47748); assay: Maximal inhibition of electrically evoked contraction of guinea pig ileum at 10 uM; assay type: functional, tissue-based
[17] = biological target: Nociceptin receptor (Mus musculus) (UniProt P35377); assay: Inhibition of electrically evoked contraction of mouse vas deferens at 10 uM; assay type: functional
Nociceptin receptor [18] = biological target: T1, Nociceptin receptor; details: CHO
[19] = biological target: Nociceptin receptor (Cavia porcellus) (UniProt P47748); assay: Inhibition of electrically evoked contraction of guinea pig ileum at 10 uM; assay type: functional, tissue-based
Nociceptin receptor [20] = biological target: T1, Nociceptin receptor; assay: Inhibition of forskolin stimulated cAMP levels in CHO […] expressing the human NOP receptor (CHOhNOP); assay type: functional, cell-based
[21] = biological target: Nociceptin receptor (Cavia porcellus) (UniProt P47748); assay: Maximal inhibition of electrically evoked contraction of guinea pig ileum; assay type: functional, tissue-based
[22] = biological target: Nociceptin receptor (Mus musculus) (UniProt P35377); assay: Maximal inhibition of electrically evoked contraction of mouse vas deferens; assay type: functional, tissue-based

T1 sequence (P41146 whole entry): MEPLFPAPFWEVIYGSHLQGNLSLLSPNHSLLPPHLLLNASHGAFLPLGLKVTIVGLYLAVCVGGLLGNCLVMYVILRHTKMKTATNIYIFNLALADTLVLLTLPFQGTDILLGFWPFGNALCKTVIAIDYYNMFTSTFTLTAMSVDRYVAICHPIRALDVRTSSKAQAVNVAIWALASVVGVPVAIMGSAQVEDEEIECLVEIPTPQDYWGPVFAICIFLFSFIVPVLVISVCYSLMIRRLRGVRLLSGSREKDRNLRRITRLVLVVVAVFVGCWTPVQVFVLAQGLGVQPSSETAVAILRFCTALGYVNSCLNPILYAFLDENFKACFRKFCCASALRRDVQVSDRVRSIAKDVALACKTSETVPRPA
Nociceptin receptor (Cavia porcellus), sequence (P47748 whole entry): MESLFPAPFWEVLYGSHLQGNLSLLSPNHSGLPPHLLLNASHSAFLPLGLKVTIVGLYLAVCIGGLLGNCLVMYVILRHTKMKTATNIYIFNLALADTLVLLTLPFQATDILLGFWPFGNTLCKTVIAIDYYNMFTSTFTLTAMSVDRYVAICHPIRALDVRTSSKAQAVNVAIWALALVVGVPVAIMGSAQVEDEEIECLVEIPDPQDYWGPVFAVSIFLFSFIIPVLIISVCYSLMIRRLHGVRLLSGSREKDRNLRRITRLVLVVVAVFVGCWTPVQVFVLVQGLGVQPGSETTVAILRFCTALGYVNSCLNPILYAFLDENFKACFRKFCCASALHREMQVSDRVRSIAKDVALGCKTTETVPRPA
Nociceptin receptor (Mus musculus), sequence (P35377 whole entry): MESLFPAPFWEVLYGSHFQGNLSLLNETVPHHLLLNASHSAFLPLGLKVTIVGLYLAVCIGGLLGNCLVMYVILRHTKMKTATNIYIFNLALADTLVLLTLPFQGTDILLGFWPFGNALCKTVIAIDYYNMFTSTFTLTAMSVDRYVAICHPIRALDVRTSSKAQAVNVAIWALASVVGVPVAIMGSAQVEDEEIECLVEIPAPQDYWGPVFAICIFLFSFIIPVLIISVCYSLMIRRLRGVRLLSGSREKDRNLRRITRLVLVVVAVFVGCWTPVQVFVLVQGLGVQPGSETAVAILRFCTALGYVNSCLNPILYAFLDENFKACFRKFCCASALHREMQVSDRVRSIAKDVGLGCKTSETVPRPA
Nociceptin receptor (Mus musculus, UniProt P35377), sequence (P35377 whole entry): as above
Nociceptin receptor (Cavia porcellus, UniProt P47748), sequence (P47748 whole entry): as the sequence (P47748 whole entry) above

CC(C)C[C@H](NC(=O)[C@H](CCCCN)NC(=O)[C@H](CCCN=C(N)N)NC(=O)[C@H](C)NC(=O)[C@H](CO)NC(=O)[C@H](CCCCN)NC(=O)[C@H](CCCN=C(N)N)NC(=O)[C@H](C)NC(=O)CNC(=O)[C@@H](NC(=O)[C@H](Cc1ccccc1)NC(=O)CNC(=O)CNC(=O)[C@@H](N)Cc1ccccc1)[C@@H](C)O)C(=O)N[C@@H](C)C(=O)N[C@@H](CC(N)=O)C(=O)N[C@@H](CCC(N)=O)C(=O)O [NOCICEPTIN]
EC50 (Nociceptin receptor [1]): 5.37 nM
EC50 (Nociceptin receptor [2]): 5.25 nM

C[C@H](NC(=O)CNC(=O)[C@@H](NC(=O)[C@H](Cc1ccc(F)cc1)NC(=O)CNC(=O)CNC[C@@H](N)Cc1ccccc1)[C@@H](C)O)C(=O)N[C@@H](CCCN=C(N)N)C(=O)N[C@@H](CCCCN)C(=O)N[C@@H](CO)C(=O)N[C@@H](C)C(=O)N[C@@H](CCCN=C(N)N)C(=O)N[C@@H](CCCCN)C(=O)N[C@@H](CCCN=C(N)N)C(=O)N[C@@H](CCCCN)C(=O)N[C@@H](CC(N)=O)C(=O)N[C@@H](CCC(N)=O)C(N)=O (H-[X1]G[Phe(4-F)]TGARKSARKRKNQ-NH2)
EC50 (Nociceptin receptor [3]): 0.209 nM
EC50 (Nociceptin receptor [1]): 1.02 nM
Ki (Nociceptin receptor [4]): 0.02 nM
EC50 (Nociceptin receptor [5]): 0.302 nM

C[C@H](NC(=O)CNC(=O)[C@@H](NC(=O)[C@H](Cc1ccc(F)cc1)NC(=O)CNC(=O)CNC(=O)CNCc1ccccc1)[C@@H](C)O)C(=O)N[C@@H](CCCN=C(N)N)C(=O)N[C@@H](CCCCN)C(=O)N[C@@H](CO)C(=O)N[C@@H](C)C(=O)N[C@@H](CCCN=C(N)N)C(=O)N[C@@H](CCCCN)C(=O)N[C@@H](CCCN=C(N)N)C(=O)N[C@@H](CCCCN)C(=O)N[C@@H](CC(N)=O)C(=O)N[C@@H](CCC(N)=O)C(N)=O
Ki (Nociceptin receptor [4]): 0.0251 nM
EC50 (Nociceptin receptor [6]): 0.407 nM
EC50 (Nociceptin receptor [5]): 4.9 nM

CC(C)C[C@H](NC(=O)[C@H](CCCCN)NC(=O)[C@H](CCCN=C(N)N)NC(=O)[C@H](C)NC(=O)[C@H](CO)NC(=O)[C@H](CCCCN)NC(=O)[C@H](CCCN=C(N)N)NC(=O)[C@H](C)NC(=O)CNC(=O)[C@@H](NC(=O)[C@H](Cc1ccccc1)NC(=O)CNC(=O)CNC[C@@H](N)Cc1ccccc1)[C@@H](C)O)C(=O)N[C@@H](C)C(=O)N[C@@H](CC(N)=O)C(=O)N[C@@H](CCC(N)=O)C(N)=O (H-[X1]GFTGARKSARKLANQ-NH2)
EC50 (Nociceptin receptor [3]): 5.25 nM
Activity [7]: Agonist
pKb [8]: 6.65
Emax [9]: Agonist
Ki (Nociceptin receptor [4]): 0.129 nM
Emax [10]: Agonist
Log EC50 [11]: Agonist
pKb [12]: 7.17
EC50 (Nociceptin receptor [5]): 0.759 nM

C[C@H](NC(=O)CNC(=O)[C@@H](NC(=O)[C@H](Cc1ccccc1)NC(=O)CNC(=O)CNC(=O)CNCc1ccccc1)[C@@H](C)O)C(=O)N[C@@H](CCCN=C(N)N)C(=O)N[C@@H](CCCCN)C(=O)N[C@@H](CO)C(=O)N[C@@H](C)C(=O)N[C@@H](CCCN=C(N)N)C(=O)N[C@@H](CCCCN)C(=O)N[C@@H](CCCN=C(N)N)C(=O)N[C@@H](CCCCN)C(=O)N[C@@H](CC(N)=O)C(=O)N[C@@H](CCC(=O)N(N)N)C(=O)NN
Log EC50 (Nociceptin receptor [13]): inactive
pKb [8]: 6.79
pKb (Nociceptin receptor [14]): 9.13
Emax [15]: inactive
Emax [16]: inactive
Log EC50 [17]: inactive
pKb (Nociceptin receptor [18]): 7.11
pKb [12]: 7.24
Log EC50 [19]: inactive
Log EC50 (Nociceptin receptor [20]): inactive

C[C@H](NC(=O)CNC(=O)[C@@H](NC(=O)[C@H](Cc1ccccc1)NC(=O)CNC(=O)CNC(=O)[C@@H](N)Cc1ccccc1)[C@@H](C)O)C(=O)N[C@@H](CCCN=C(N)N)C(=O)N[C@@H](CCCCN)C(=O)N[C@@H](CO)C(=O)N[C@@H](C)C(=O)N[C@@H](CCCN=C(N)N)C(=O)N[C@@H](CCCCN)C(=O)N[C@@H](CCCN=C(N)N)C(=O)N[C@@H](CCCCN)C(=O)N[C@@H](CC(N)=O)C(=O)N[C@@H](CCC(=O)N(N)N)C(=O)NN
Emax [21]: 52%
Emax [22]: 95%
